# Measured values taken from ChEMBL document CHEMBL3244150, “Semisynthetic cephalosporins. Synthesis and structure-activity relationships of analogues with 7-acyl groups derived from 2-(cyanomethylthio)acetic acid or 2-[(2,2,2-trifluoroethyl)thio]acetic acid and their sulfoxides and sulfones” (1977).
# Calls of active or inactive are those of the source. The calls are words filed in the database; no cut-off is given here.
# Columns and labels:
# [1] = test system: Pseudomonas aeruginosa; experiment: Antibacterial activity against Pseudomonas aeruginosa after overnight incubation by twofold agar dilution method; format: functional, organism-based
# In short: (§1)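 Twofold agar dilution on Trypticase soy agar buffered to pH 6.0. MIC recorded in ug/ml.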
# [2] = test system: Escherichia coli; experiment: Antibacterial activity against Escherichia coli 12140 after overnight incubation by twofold agar dilution method; format: functional; in short: as §1
# [3] = test system: Enterococcus faecalis; experiment: Antibacterial activity against Streptococcus faecalis after overnight incubation by twofold agar dilution method; format: functional; in short: as §1
# [4] = test system: Staphylococcus aureus; experiment: Antibacterial activity against penicillin G-resistant Staphylococcus aureus HH 127 after overnight incubation by twofold agar dilution method; format: functional
# In short: (§2)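 MIC (ug/ml) determined by twofold agar dilution on Trypticase soy agar buffered to pH 6.0.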
# [5] = test system: Escherichia coli; experiment: Antibacterial activity against Escherichia coli 12140 infected in sc dosed mouse assessed as mouse survival after 3 days; format: functional; conditions: Escherichia coli, 12140, sc, 72 h; read-out: PD50
# In short: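 Mice infected ip with approximately 2 X 10 organisms per mouse of E. coli 12140 culture diluted in 5% hog gastric mucin (uniformly lethal). Fourfold dilutions dosed sc in equally divided portions at 1 and 5 h postinfection; five groups of ten mice each. Survivors observed for 3 days. PD50 = total dose (mg/kg) protecting 50% of mice, calculated by Litchfield and Wilcoxon method.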
# [6] = test system: Shigella flexneri; experiment: Antibacterial activity against Shigella paradysenteriae HH 117 after overnight incubation by twofold agar dilution method; format: functional; in short: as §2
# [7] = test system: Klebsiella pneumoniae; experiment: Antibacterial activity against Klebsiella pneumoniae 4200 after overnight incubation by twofold agar dilution method; format: functional; in short: as §1
# [8] = test system: Klebsiella aerogenes; experiment: Antibacterial activity against Enterobacter aerogenes ATCC 13048 after overnight incubation by twofold agar dilution method; format: functional; in short: as §1
# [9] = test system: Salmonella paratyphi; experiment: Antibacterial activity against Salmonella paratyphi ATCC 12176 after overnight incubation by twofold agar dilution method; format: functional, Salmonella enterica subsp. enterica serovar Paratyphi A; conditions: Salmonella enterica; in short: as §2
Compound,Activity [1],MIC [2],MIC [3],MIC [4],ED50 [5],MIC [6],MIC [7],MIC [8],MIC [9]
Cn1nnnc1SCC1=C(C(=O)[O-])N2C(=O)[C@@H](NC(=O)C[S+]([O-])CC#N)[C@H]2SC1.[Na+] (stereo not given in full),inactive,1.6 µg/mL,> 13 µg/mL,1.6 µg/mL,10 mg/kg,1.6 µg/mL,1.6 µg/mL,12.5 µg/mL,0.8 µg/mL
Cn1nnnc1SCC1=C(C(=O)[O-])N2C(=O)[C@@H](NC(=O)C[S+]([O-])CC(F)(F)F)[C@H]2SC1.[Na+] (stereo not given in full),inactive,0.8 µg/mL,> 13 µg/mL,1.6 µg/mL,1.5 mg/kg,0.4 µg/mL,0.4 µg/mL,6.3 µg/mL,1.6 µg/mL
Cc1nnc(SCC2=C(C(=O)O)N3C(=O)[C@@H](NC(=O)Cn4cnnn4)[C@H]3SC2)s1 [CEFAZOLIN],inactive,0.8 µg/mL,> 13 µg/mL,0.4 µg/mL,6 mg/kg,0.4 µg/mL,0.8 µg/mL,1.6 µg/mL,0.8 µg/mL
CC(=O)OCC1=C(C(=O)[O-])N2C(=O)[C@@H](NC(=O)CS(=O)(=O)CC(F)(F)F)[C@H]2SC1.[Na+],inactive,25 µg/mL,> 13 µg/mL,3.1 µg/mL,100 mg/kg,12.5 µg/mL,6.3 µg/mL,50 µg/mL,3.1 µg/mL
CC(=O)OCC1=C(C(=O)[O-])N2C(=O)[C@@H](NC(=O)C[S+]([O-])CC#N)[C@H]2SC1.[Na+] (stereo not given in full),inactive,12.5 µg/mL,> 13 µg/mL,1.6 µg/mL,21 mg/kg,6.3 µg/mL,6.3 µg/mL,25 µg/mL,3.1 µg/mL
Cn1nnnc1SCC1=C(C(=O)[O-])N2C(=O)[C@@H](NC(=O)CSCC(F)(F)F)[C@H]2SC1.[Na+],inactive,1.6 µg/mL,> 13 µg/mL,0.2 µg/mL,11 mg/kg,0.4 µg/mL,3.1 µg/mL,6.3 µg/mL,0.8 µg/mL
Cn1nnnc1SCC1=C(C(=O)[O-])N2C(=O)[C@@H](NC(=O)CSCC#N)[C@H]2SC1.[Na+],inactive,0.8 µg/mL,> 13 µg/mL,0.4 µg/mL,11 mg/kg,0.8 µg/mL,1.6 µg/mL,12.5 µg/mL,0.4 µg/mL
CC(=O)OCC1=C(C(=O)[O-])N2C(=O)[C@@H](NC(=O)C[S+]([O-])CC(F)(F)F)[C@H]2SC1.[Na+] (stereo not given in full),inactive,6.3 µg/mL,> 13 µg/mL,0.8 µg/mL,25 mg/kg,3.1 µg/mL,3.1 µg/mL,6.3 µg/mL,1.6 µg/mL
Cc1nnc(SCC2=C(C(=O)[O-])N3C(=O)[C@@H](NC(=O)CSCC#N)[C@H]3SC2)s1.[Na+],inactive,1.6 µg/mL,> 13 µg/mL,0.2 µg/mL,14 mg/kg,1.6 µg/mL,1.6 µg/mL,> 200 µg/mL,1.6 µg/mL
CC(=O)OCC1=C(C(=O)[O-])N2C(=O)[C@@H](NC(=O)CSCC#N)[C@H]2SC1.[Na+],inactive,6.3 µg/mL,> 13 µg/mL,0.2 µg/mL,> 200 mg/kg,6.3 µg/mL,1.6 µg/mL,> 200 µg/mL,1.6 µg/mL
